{
  "source": "ChEMBL document CHEMBL1649113",
  "about": "“Efficacy of the combination of tachyplesin III and clarithromycin in rat models of Escherichia coli sepsis” (Antimicrob Agents Chemother, 2008)",
  "key": {"Rattus norvegicus [1]": {"test_system": "Rattus norvegicus", "assay": "Decrease in TNF-alpha level in plasma of Escherichia coli serotype 0111:B4 infected Wistar rat at 1 mg/kg, iv administered immediately after LPS challenge", "assay_type": "functional, organism-based", "set-up": "dose 1 mg/kg", "procedure,_shortened": "(§1)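 Anaesthetised male Wistar rats (15 per group) given 1.0 mg E. coli 0111:B4 LPS i.p. in 500 μl saline, treated immediately; saline controls. Tail-vein blood sampled into EDTA at 0, 2, 6, 12 and 36 h. Endotoxin by Limulus amebocyte lysate: plasma twofold diluted, heated 5 min at 75°C, read against a 0–0.5 EU/ml standard curve. TNF-α by sandwich ELISA at 450 nm, in duplicate, lower limit 0.05 ng/ml.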"}, "Rattus norvegicus [2]": {"test_system": "Rattus norvegicus", "assay": "Decrease in endotoxin level in plasma of Escherichia coli serotype 0111:B4 infected Wistar rat at 1 mg/kg, iv administered immediately after LPS challenge", "assay_type": "functional, organism-based", "set-up": "dose 1 mg/kg", "procedure,_shortened": "as §1"}, "Escherichia coli [3]": {"test_system": "Escherichia coli", "assay": "Antibacterial activity against Escherichia coli ATCC 25922 assessed as inhibition of bacterial growth at 4 mg/L", "assay_type": "functional, organism-based"}, "Escherichia coli [4]": {"test_system": "Escherichia coli", "assay": "Antibacterial activity against Escherichia coli by CLSI method in presence of 2 mg/L tachyplesin 3", "assay_type": "functional, organism-based", "procedure,_shortened": "(§2)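 Permeabilisation assay: 1 × 10^5 CFU added to twofold clarithromycin dilutions (1,000–0.5 μg/ml) in Iso-Sensitest broth, with or without peptide. Clarithromycin MIC compared with and without peptide. The lowest peptide level needed for sensitivity to 30 μg/ml clarithromycin was also determined.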"}, "Escherichia coli [5]": {"test_system": "Escherichia coli", "assay": "Antibacterial activity against Escherichia coli ATCC 25922 by CLSI method", "assay_type": "functional", "procedure,_shortened": "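Broth MIC by CLSI (NCCLS M7-A6) dilution method, run in triplicate.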"}, "Escherichia coli [6]": {"test_system": "Escherichia coli", "assay": "Antibacterial activity against 1x10^9 CFU Escherichia coli ATCC 25922 infected Wistar rat assessed as rat bacterial count in peritoneal fluid at 50 mg/kg, iv administered immediately after bacterial challenge measured 72 hrs postinfection (Rvb= 8.86 logCFU/ml)", "assay_type": "functional", "procedure,_shortened": "(§3)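 Male Wistar rats (3–5 months, 300–400 g) under ketamine/xylazine anaesthesia, inoculated i.p. with 1 × 10^9 CFU log-phase E. coli ATCC 25922 in 1 ml saline. Drug given immediately after challenge; saline controls; 15 rats per group. Survivors killed at end of 72 h. Peritoneal lavage with 10 ml saline, plated on blood agar at 35°C for 48 h, aerobic and anaerobic. Detection limit ≤2 log10 CFU/ml. Mean ± SD.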"}, "Escherichia coli [7]": {"test_system": "Escherichia coli", "assay": "Antibacterial activity against Escherichia coli clinical isolates by CLSI method in presence of 2 mg/L tachyplesin 3", "assay_type": "functional", "procedure,_shortened": "as §2"}, "Rattus norvegicus [8]": {"test_system": "Rattus norvegicus", "assay": "Toxicity in Wistar rat assessed as effect on physiological parameters at 1 mg/kg, iv", "assay_type": "organism-based", "set-up": "dose 1 mg/kg, route intravenous", "conditions": "in vivo", "procedure,_shortened": "(§4)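 Rats receiving the peptide were watched for local inflammation, anorexia, weight loss, diarrhoea, fever and behavioural change. A separate uninfected group given 1 mg/kg peptide was monitored for temperature, pulse, blood pressure, respiration and oxygenation.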"}, "Escherichia coli [9]": {"test_system": "Escherichia coli", "assay": "Antibacterial activity against Escherichia coli ATCC 25922 by CLSI method in presence of 2 mg/L tachyplesin 3", "assay_type": "functional", "procedure,_shortened": "as §2"}, "Escherichia coli [10]": {"test_system": "Escherichia coli", "assay": "Antibacterial activity against 1x10^9 CFU Escherichia coli ATCC 25922 infected Wistar rat assessed as rat mortality at 60 mg/kg, iv administered immediately after bacterial challenge measured 72 hrs postinfection (Rvb mortality = 100%)", "assay_type": "functional"}, "Escherichia coli [11]": {"test_system": "Escherichia coli", "assay": "Antibacterial activity against Escherichia coli ATCC 25922 by CLSI method in presence of tachyplesin 3", "assay_type": "functional"}, "Escherichia coli [12]": {"test_system": "Escherichia coli", "assay": "Antibacterial activity against 1x10^9 CFU Escherichia coli ATCC 25922 infected Wistar rat assessed as rat bacterial count in peritoneal fluid at 1 mg/kg, iv administered immediately after bacterial challenge measured 72 hrs postinfection (Rvb= 8.86 logCFU/ml)", "assay_type": "functional", "procedure,_shortened": "as §3"}, "Escherichia coli [13]": {"test_system": "Escherichia coli", "assay": "Antibacterial activity against Escherichia coli ATCC 25922 assessed as bacterial count after 24 hrs", "assay_type": "functional"}, "Escherichia coli [14]": {"test_system": "Escherichia coli", "assay": "Antibacterial activity against 1x10^9 CFU Escherichia coli ATCC 25922 infected Wistar rat assessed as rat mortality at 1 mg/kg, iv administered immediately after bacterial challenge measured 72 hrs postinfection (Rvb mortality = 100%)", "assay_type": "functional"}, "Escherichia coli [15]": {"test_system": "Escherichia coli", "assay": "Antibacterial activity against Escherichia coli ATCC 25922 by CLSI method in presence of clarithromycin", "assay_type": "functional"}, "Rattus norvegicus [16]": {"test_system": "Rattus norvegicus", "assay": "Toxicity in Wistar rat assessed as occurrence of adverse events at 1 mg/kg, iv", "assay_type": "organism-based", "set-up": "dose 1 mg/kg, route intravenous", "conditions": "in vivo", "procedure,_shortened": "as §4"}},
  "note": "The source made the active and inactive calls. The calls are words filed in the database; no cut-off is given here. Bridge positions count the residues as written; N and C are the ends. Peptide text beside a SMILES is read from it.",
  "data": [
    {"smiles": "CC[C@H](C)[C@H](NC(=O)CNC(=O)[C@H](CCCNC(=N)N)NC(=O)[C@H](Cc1ccc(O)cc1)NC(=O)[C@H](CS)NC(=O)[C@@H](NC(=O)[C@H](CCCNC(=N)N)NC(=O)[C@H](Cc1ccccc1)NC(=O)[C@H](CS)NC(=O)[C@H](Cc1c[nH]c2ccccc12)NC(=O)[C@@H](N)CCCCN)C(C)C)C(=O)N[C@@H](CS)C(=O)N[C@@H](Cc1ccc(O)cc1)C(=O)N[C@@H](CCCNC(=N)N)C(=O)N[C@@H](CCCCN)C(=O)N[C@@H](CS)C(=O)N[C@@H](CCCNC(=N)N)C(N)=O", "note": "(H-KWCFRVCYRGICYRKCR-NH2)", "values": [
      {"measurement": "Activity", "setting": "Rattus norvegicus [1]", "result": "Active"},
      {"measurement": "Activity", "setting": "Rattus norvegicus [2]", "result": "Active"},
      {"measurement": "inhibition", "setting": "Escherichia coli [3]", "result": "Active"}
    ]},
    {"smiles": "CC[C@H]1OC(=O)[C@H](C)[C@@H](O[C@H]2C[C@@](C)(OC)[C@@H](O)[C@H](C)O2)[C@H](C)[C@@H](O[C@@H]2O[C@H](C)C[C@H](N(C)C)[C@H]2O)[C@](C)(OC)C[C@@H](C)C(=O)[C@H](C)[C@@H](O)[C@]1(C)O", "note": "[CLARITHROMYCIN]", "values": [
      {"measurement": "inhibition", "setting": "Escherichia coli [4]", "result": "Active"},
      {"measurement": "MIC", "setting": "Escherichia coli [5]", "result": 128, "unit": "µg/mL"},
      {"measurement": "log10CFU/ml", "setting": "Escherichia coli [6]", "result": 6.68},
      {"measurement": "MIC", "setting": "Escherichia coli [7]", "result": 32, "unit": "µg/mL"},
      {"measurement": "Activity", "setting": "Rattus norvegicus [8]", "result": "Non-toxic"},
      {"measurement": "MIC", "setting": "Escherichia coli [9]", "result": 32, "unit": "µg/mL"},
      {"measurement": "Activity", "setting": "Escherichia coli [10]", "result": 66.6, "unit": "%"}
    ]},
    {"smiles": "CC[C@H](C)[C@@H]1NC(=O)CNC(=O)[C@H](CCCNC(=N)N)NC(=O)[C@H](Cc2ccc(O)cc2)NC(=O)[C@@H]2CSSC[C@H](NC1=O)C(=O)N[C@@H](Cc1ccc(O)cc1)C(=O)N[C@@H](CCCNC(=N)N)C(=O)N[C@@H](CCCCN)C(=O)N[C@H](C(=O)N[C@@H](CCCNC(=N)N)C(N)=O)CSSC[C@H](NC(=O)[C@H](Cc1c[nH]c3ccccc13)NC(=O)[C@@H](N)CCCCN)C(=O)N[C@@H](Cc1ccccc1)C(=O)N[C@@H](CCCNC(=N)N)C(=O)N[C@@H](C(C)C)C(=O)N2", "note": "[TACHYPLESIN III] (H-KWCFRVCYRGICYRKCR-NH2; disulfide 3-16, 7-12)", "values": [
      {"measurement": "fractional inhibitory concentration index (FICI)", "setting": "Escherichia coli [11]", "result": 0.385},
      {"measurement": "log10CFU/ml", "setting": "Escherichia coli [12]", "result": 4.46},
      {"measurement": "CFU", "setting": "Escherichia coli [13]", "result": 5.65, "unit": "×10⁶ /ml"},
      {"measurement": "Activity", "setting": "Escherichia coli [14]", "result": 33.3, "unit": "%"},
      {"measurement": "fractional inhibitory concentration index (FICI)", "setting": "Escherichia coli [15]", "result": 0.385},
      {"measurement": "Activity", "setting": "Rattus norvegicus [16]", "result": "Non-toxic"}
    ]}
  ]
}
